Test [1] has as its target Pantothenate synthetase (Mycobacterium tuberculosis (strain ATCC 25618 / H37Rv)) (UniProt P9WIL5). Nature of the test: Recombinant Mtb pantothenate synthetase (PanC) inhibitors, coupled enzyme, confirmatory (AID 375; call rule not given here;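 note: 0% = full reaction with vehicle and 100% = no enzyme background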). The note with it: coupled enzyme assay; at 10 µM, stronger effect = higher value.
The nature of test [2]: SK-BR-3 cell growth inhibitors, pilot screen, 24 h, human (AID 572;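 active = viability at or below 10% of carrier control in both of two separate runs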;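 note: compound exposure lasted between 18 and 24 h rather than exactly 24 h; 100% = carrier-treated control wells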). Conditions: SK-BR-3 viability, CellTiter-Glo luminescence, at 10 µM, stronger effect = lower value.
Test [3] can be described thus: HUVEC growth inhibition – cell-based, human, primary screen (AID 575;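 active = viability at or below 30% in both replicate assays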;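 note: 100% = median of untreated cell wells with 0.1% DMSO on each plate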). Conditions: HUVEC proliferation, CellTiter-Glo luminescence, 72 h; at 10 µM; stronger effect = lower value. The method in brief:
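Material: primary human umbilical vein endothelial cells / Schedule: 72 h exposure, 37 °C, 5% CO2, 30 min RT equilibration / Signal: ATP-based CellTiter-Glo luminescent read / Read-out basis: percent of median DMSO-control luminescence / Control set: 32 DMSO-only cell-control wells (high), 32 MePR drug-control wells (low) per plate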
For orientation: In ATP-based viability assays light output follows the ATP content of the culture.

Test [4] in a line: growth inhibitors of H69AR lung tumor, primary screen, human, duplicate replicates (AID 580;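 active = viability at or under a set limit in both replicates, limit being median viability minus 3 SD, cut at about 48% in these data, passing the limit was not always enough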;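 note: 100% = mean luminescence of untreated wells and 0% = no signal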). Conditions: H69AR lung tumor cells viability, ATP luminescence, 72 h; at 10 µM; stronger effect = lower value.
A short description of test [5]: reversal of MRP1-mediated doxorubicin resistance, pilot screen, H69AR cells, doxorubicin co-treatment (AID 601;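 active = viability loss from added drug above about 55%, and viability with drug at most 40%, in both replicates, limit read from the data, passing the limit was not always enough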). Conditions: CellTiter-Glo, 72 h, at 10 µM; for differential viability (reversal): stronger effect = higher value.
Test [6] in a line: 384-well plate pilot, post-Golgi transport modulator project, inhibition of yeast transport mutant growth (AID 636; in the data active = inhibition above about 31%). Conditions: absorbance 615 nm, about 18 h, stronger effect = higher value.
Test [7] is described as follows: growth suppression of yeast trafficking mutant, preliminary HTS, modulators of trafficking downstream of Golgi apparatus project, 1536-format plate, OD 615 nm (AID 637). The note with it: yeast transport mutant growth, absorbance 615 nm, 18 h; stronger effect = higher value.
Test [8] in a line: reducers of endogenous Her2 protein level, primary screen, SKBR3 breast tumor cells, AlphaScreen, ATP viability (AID 461;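 active = Her2 level under about 52% in both replicate screens, with viability over 70% of control, limit read from the data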;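 for Her2 level: lower value means less Her2 protein in the cells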;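 for viability: percent of carrier control wells set as 100% viability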). Conditions: 18-24 h, measured here: SKBR3 viability, ATP luminescence, at 10 µM. (In Alpha technology, singlet oxygen from a donor bead excites a nearby acceptor bead.)
Test [9] deals with Receptor tyrosine-protein kinase erbB-2 (Homo sapiens) (UniProt P04626). Described as above. Conditions: 18-24 h, at 10 µM, stronger effect = lower value.
Setting [10] is: H69AR cells + 2 uM doxorubicin, measured here: viability with 2 uM doxorubicin, stronger effect = lower value.
The mark [11] stands for this setting: H69AR cells, compound alone cytotoxicity.

These results are taken from PubChem BioAssay.

Molecules are shown by their SMILES. Activity calls are given as the source filed them. Cut-off read from the data, not from the text of the source, unless noted: active = inhibition above about 30%; inactive = the rest.

Pantothenate synthetase (Mycobacterium tuberculosis (strain ATCC 25618 / H37Rv)), sequence (P9WIL5 whole entry, looked up): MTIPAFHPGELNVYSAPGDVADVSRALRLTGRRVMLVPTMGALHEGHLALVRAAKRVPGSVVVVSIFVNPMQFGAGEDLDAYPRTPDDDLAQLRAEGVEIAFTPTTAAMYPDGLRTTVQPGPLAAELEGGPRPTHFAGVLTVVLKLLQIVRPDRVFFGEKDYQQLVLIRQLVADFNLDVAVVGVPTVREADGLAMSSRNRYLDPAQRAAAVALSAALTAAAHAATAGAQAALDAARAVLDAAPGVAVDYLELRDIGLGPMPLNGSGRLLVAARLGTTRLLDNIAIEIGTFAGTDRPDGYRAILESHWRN
Receptor tyrosine-protein kinase erbB-2 (Homo sapiens), sequence (P04626 whole entry, looked up): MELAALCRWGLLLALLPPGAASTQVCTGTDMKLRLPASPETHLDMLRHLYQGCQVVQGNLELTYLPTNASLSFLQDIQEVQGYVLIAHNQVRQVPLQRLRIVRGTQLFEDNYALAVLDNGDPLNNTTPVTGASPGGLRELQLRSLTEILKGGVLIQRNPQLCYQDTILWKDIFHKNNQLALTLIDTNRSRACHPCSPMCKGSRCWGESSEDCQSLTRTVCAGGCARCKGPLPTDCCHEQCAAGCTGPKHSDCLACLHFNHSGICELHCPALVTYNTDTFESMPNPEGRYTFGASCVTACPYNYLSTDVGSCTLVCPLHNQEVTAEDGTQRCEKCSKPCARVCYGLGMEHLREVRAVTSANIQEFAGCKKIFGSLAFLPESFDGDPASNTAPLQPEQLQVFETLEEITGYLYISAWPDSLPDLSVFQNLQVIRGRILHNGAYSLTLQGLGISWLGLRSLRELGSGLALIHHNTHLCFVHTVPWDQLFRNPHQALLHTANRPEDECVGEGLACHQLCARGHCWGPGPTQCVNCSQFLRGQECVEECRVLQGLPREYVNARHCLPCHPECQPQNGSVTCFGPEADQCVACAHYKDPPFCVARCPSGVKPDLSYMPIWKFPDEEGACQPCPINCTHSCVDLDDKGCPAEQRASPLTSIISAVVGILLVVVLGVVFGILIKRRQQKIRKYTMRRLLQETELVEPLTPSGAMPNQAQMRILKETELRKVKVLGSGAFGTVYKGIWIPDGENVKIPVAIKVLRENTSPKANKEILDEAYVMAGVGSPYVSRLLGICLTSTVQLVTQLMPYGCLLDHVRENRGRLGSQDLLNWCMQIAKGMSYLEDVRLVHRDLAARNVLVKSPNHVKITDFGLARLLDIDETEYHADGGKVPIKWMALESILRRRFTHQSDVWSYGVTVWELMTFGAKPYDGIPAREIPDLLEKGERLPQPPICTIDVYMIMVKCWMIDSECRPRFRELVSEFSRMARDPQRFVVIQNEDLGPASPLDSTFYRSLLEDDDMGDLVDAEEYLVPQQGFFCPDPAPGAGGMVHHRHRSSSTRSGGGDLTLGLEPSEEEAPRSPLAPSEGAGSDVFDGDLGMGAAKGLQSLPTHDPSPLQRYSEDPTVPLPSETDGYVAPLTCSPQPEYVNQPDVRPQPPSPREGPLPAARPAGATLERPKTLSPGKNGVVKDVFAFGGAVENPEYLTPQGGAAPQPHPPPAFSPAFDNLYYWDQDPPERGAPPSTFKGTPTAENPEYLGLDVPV

Usually inhibition stands for the drop in the measured response relative to a control, in per cent. For orientation: viability means a read-out of living cells in per cent, often relative to untreated cells. Regarding `C[C@H]1OC[C@@H](C[N+](C)(C)C)O1`, the inhibition in [1] was 0% (inactive); in test [6], -1.43% (inactive); in test [7], 4.67% (inactive). Moreover, the viability in test [2] was 103% (inactive); in test [3], 99.6% (inactive); in test [4], 106% (inactive); in test [5] (setting [10]), 98.6%; in test [5] (setting [11]), 106%. In test [5] (H69AR cells + 2 uM doxorubicin), the differential viability (reversal) is 7.41% (inactive).

Consider `CC(C)OCCCNC(=O)c1c(N)n(Cc2cccs2)c2nc3ccccc3nc12`, for which the inhibition in [1] was 0% (inactive); in test [6], -2.47% (inactive); in test [7], -7.33% (inactive). Also, the viability in test [2] was 26%; in test [3], 6.24% (active); in test [4], 61.1% (inactive); in [5] (setting [10]), 79.8%; in test [5] (setting [11]), 61.1%. Moreover, the differential viability (reversal) in test [5] (H69AR cells + 2 uM doxorubicin) was -18.8% (inactive).

For the compound `O=C(NC1(C(F)(F)F)Oc2ccc(Cl)cc2O1)N1CCC2(CC1)OCCO2` (centres undefined), the inhibition was 1% (inactive) in test [1], -2.47% (inactive) in test [6] and -5.56% (inactive) in [7]. The viability in test [8] was 91.5%; in test [2], 91.5% (inactive); in test [3], 58.5% (inactive); in test [4] it was 27.9% (active); in [5] (setting [10]), 51.7%; in test [5] (setting [11]) it was 27.9%. Moreover, in test [9], the Her2 level is 87.5% (inactive). Further, the differential viability (reversal) in test [5] (H69AR cells + 2 uM doxorubicin) was -23.8% (inactive).

For `CC(C)[C@@]1(NC(=O)[C@@H]2C=C3c4cccc5[nH]cc(c45)C[C@H]3N(C)C2)O[C@@]2(O)[C@@H]3CCCN3C(=O)[C@H](Cc3ccccc3)N2C1=O`, the inhibition in [1] was 3% (inactive); in test [6], -0.13% (inactive); in [7], 16.8% (inactive). For the same compound, the viability in [2] is 103% (inactive); in test [3], 89% (inactive); in test [4], 90.5% (inactive); in [5] (setting [10]), 101%; in test [5] (setting [11]), 90.5%. In addition, the differential viability (reversal) in test [5] (H69AR cells + 2 uM doxorubicin) was -9.99% (inactive).

Regarding `CC1=C(C(=O)OC(C)C)[C@]2(C(=O)N(CC(N)=O)c3ccccc32)C(C#N)=C(N)O1`, the inhibition was 3% (inactive) in test [1], -6.8% (inactive) in test [6] and 19.5% (inactive) in [7]. Besides, the viability is 92% in test [8]; 92% (inactive) in test [2]; 110% (inactive) in [3]; 113% (inactive) in [4]; 97.5% in [5] (setting [10]); 113% in test [5] (setting [11]). Also, in test [9], the Her2 level is 85.5% (inactive). In [5] (H69AR cells + 2 uM doxorubicin), the differential viability (reversal) was 15.5% (inactive).
